Each structure is given as a SMILES string.

Drawing on ChEMBL document CHEMBL1821578, “Bioactive A-type proanthocyanidins from Cinnamomum cassia” (J Nat Prod, 2011), this text covers inhibition for 4 molecules.

The target in test [1] is T1, Prostaglandin G/H synthase 2 (Homo sapiens) (UniProt P35354).
T1 sequence (whole entry): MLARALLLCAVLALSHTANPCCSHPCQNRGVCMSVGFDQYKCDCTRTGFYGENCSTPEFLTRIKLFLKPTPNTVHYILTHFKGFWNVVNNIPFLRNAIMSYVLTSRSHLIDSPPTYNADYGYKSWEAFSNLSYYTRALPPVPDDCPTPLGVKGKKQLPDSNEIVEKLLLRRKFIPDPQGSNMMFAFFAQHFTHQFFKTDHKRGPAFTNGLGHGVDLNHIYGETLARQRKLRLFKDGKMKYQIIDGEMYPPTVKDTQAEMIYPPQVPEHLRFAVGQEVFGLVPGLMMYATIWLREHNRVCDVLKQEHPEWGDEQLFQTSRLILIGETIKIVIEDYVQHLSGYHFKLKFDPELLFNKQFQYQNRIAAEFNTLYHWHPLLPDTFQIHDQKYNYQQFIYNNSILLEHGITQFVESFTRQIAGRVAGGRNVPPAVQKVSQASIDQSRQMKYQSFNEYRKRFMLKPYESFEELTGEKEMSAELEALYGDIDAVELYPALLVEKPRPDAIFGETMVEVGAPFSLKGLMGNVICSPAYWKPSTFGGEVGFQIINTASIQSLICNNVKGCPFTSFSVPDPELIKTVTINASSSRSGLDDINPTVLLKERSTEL
As to the kind of experiment: Inhibition of human recombinant COX2 expressed in Sf9 cells at 100 ug/mL. The essentials: (§1)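 Enzyme: human recombinant COX-2 produced in Sf9 cells, assayed by a previously published procedure. Each compound was run in triplicate at three log-spaced levels (10, 100 and 1000 μg/mL). Inhibition of enzyme activity is the read-out.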

Test [2] addresses T1, Prostaglandin G/H synthase 2 (Homo sapiens). The experiment in a line: Inhibition of human recombinant COX2 expressed in Sf9 cells at 1000 ug/mL. Put shortly: as §1
The target is the same in test [3]. The experiment in a line: Inhibition of human recombinant COX2 expressed in Sf9 cells at 10 ug/mL. The essentials: as §1

The inhibition is how much of the control response was suppressed. In the case of `Oc1cc(O)c2c(c1)O[C@@]1(c3ccc(O)c(O)c3)Oc3cc(O)c4c(c3[C@@H]2[C@H]1O)O[C@H](c1ccc(O)c(O)c1)[C@H](O)[C@H]4c1c(O)cc(O)c2c1O[C@H](c1ccc(O)c(O)c1)[C@@H](O)C2` (mixture of isomers), the inhibition was found to be 44% in test [1], 95% in test [2] and 2% in test [3].

As for `Oc1cc(O)c2c(c1)O[C@@]1(c3ccc(O)c(O)c3)Oc3cc(O)c4c(c3[C@@H]2[C@H]1O)O[C@H](c1ccc(O)c(O)c1)[C@H](O)[C@H]4c1c(O)cc(O)c2c1O[C@H](c1ccc(O)c(O)c1)[C@H](O)C2` (mixture of isomers), the inhibition amounted to 27% in test [1], 86% in test [2] and 19% in test [3].

Take `Oc1cc(O)c2c(c1)O[C@H](c1ccc(O)c(O)c1)[C@H](O)[C@H]2c1c(O)c2c(c3c1O[C@]1(c4ccc(O)c(O)c4)Oc4cc(O)cc(O)c4[C@H]3[C@H]1O)O[C@H](c1ccc(O)c(O)c1)[C@H](O)[C@H]2c1c(O)cc(O)c2c1O[C@H](c1ccc(O)c(O)c1)[C@@H](O)C2` (mixture of isomers): the inhibition in test [1] was found to be 52%; in test [2], 97%; in test [3] it was 38%.

As for `Oc1cc(O)c2c(c1)O[C@H](c1ccc(O)c(O)c1)[C@H](O)[C@H]2c1c(O)c2c(c3c1O[C@]1(c4ccc(O)c(O)c4)Oc4cc(O)cc(O)c4[C@H]3[C@H]1O)O[C@H](c1ccc(O)c(O)c1)[C@H](O)[C@H]2c1c(O)cc(O)c2c1O[C@H](c1ccc(O)c(O)c1)[C@H](O)C2` (mixture of isomers), the inhibition in test [1] is 86%; in test [2], 94%; in test [3], 14%.
